ABCG2 block = inhibitors of human ABCG2 transporter, ABCB1 counter-screen. inhibition, % at 6.6 µM. AID 1325. Q9UNQ0. IgMXP3 cells, JC-1 efflux, flow cytometry. actives 0.1% (n = 190,000);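 active = inhibition above 80%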;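 also: 0% = DMSO and 100% = nicardipine control wells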
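Test system: IgMXP3 (ABCG2) plus far-red-tagged CCRF-Adr (ABCB1) cells. Reagent: JC-1 dye as substrate. Timing: 10 min exposure at 25 °C with rotation, no wash. Measured by: flow cytometric JC-1 green MFI at 530 nm. Read-out: percent efflux inhibition, scaled nicardipine 100% to DMSO 0%. Control set: nicardipine and DMSO wells.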
MEKK2mut PB1 HTS = signal of MEK5 binding to mutant human MEKK2 PB1 domain; bead flow cytometry, Alexa488-MEK5 binding to MEKK2 mutant; percent response, % at 10 µM; actives 0.35% (n = 290,000); AID 1530; in the data active = percent response above about 24%, passing the limit was not always enough
MEKK2wt PB1 HTS = raises or lowers MEK5 binding to wildtype human MEKK2 PB1 domain. Q9Y2U5. bead flow cytometry, Alexa488-MEK5 binding to MEKK2 WT; actives lie on both sides. binding response (% of control), % at 10 µM. actives 1.1% (n = 290,000). AID 1531; in the data active = binding response below about 67% or above about 130%
MEKK3 PB1 HTS = MEKK3-MEK5 PB1 interaction, increase or decrease; Q99759; bead-based flow cytometry, Alexa488-MEK5 binding to MEKK3; actives lie on both sides; 0 = blocked by unlabeled MEK5, 100 = vehicle; binding response (% of control), % at 10 µM; actives 1.4% (n = 290,000); AID 1529;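 active = binding response more than 3 SD above or below the average of its plate-row segment, actives on both sides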;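 also: Alexa488 bead fluorescence after subtracting the streptavidin-only scavenger bead signal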
ABCB1 inh = inhibitors of human ABCB1 transporter, ABCG2 counter-screen; inhibition, % at 6.6 µM; actives 0.067% (n = 190,000); P08183; AID 1326; CCRF-Adr cells, JC-1 efflux, flow cytometry; in the data active = inhibition above about 40%;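 also: 0% = vehicle and 100% = reference inhibitor; higher value means more JC-1 retained so stronger ABCB1 efflux block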
Target sequence (P08183 whole entry, looked up): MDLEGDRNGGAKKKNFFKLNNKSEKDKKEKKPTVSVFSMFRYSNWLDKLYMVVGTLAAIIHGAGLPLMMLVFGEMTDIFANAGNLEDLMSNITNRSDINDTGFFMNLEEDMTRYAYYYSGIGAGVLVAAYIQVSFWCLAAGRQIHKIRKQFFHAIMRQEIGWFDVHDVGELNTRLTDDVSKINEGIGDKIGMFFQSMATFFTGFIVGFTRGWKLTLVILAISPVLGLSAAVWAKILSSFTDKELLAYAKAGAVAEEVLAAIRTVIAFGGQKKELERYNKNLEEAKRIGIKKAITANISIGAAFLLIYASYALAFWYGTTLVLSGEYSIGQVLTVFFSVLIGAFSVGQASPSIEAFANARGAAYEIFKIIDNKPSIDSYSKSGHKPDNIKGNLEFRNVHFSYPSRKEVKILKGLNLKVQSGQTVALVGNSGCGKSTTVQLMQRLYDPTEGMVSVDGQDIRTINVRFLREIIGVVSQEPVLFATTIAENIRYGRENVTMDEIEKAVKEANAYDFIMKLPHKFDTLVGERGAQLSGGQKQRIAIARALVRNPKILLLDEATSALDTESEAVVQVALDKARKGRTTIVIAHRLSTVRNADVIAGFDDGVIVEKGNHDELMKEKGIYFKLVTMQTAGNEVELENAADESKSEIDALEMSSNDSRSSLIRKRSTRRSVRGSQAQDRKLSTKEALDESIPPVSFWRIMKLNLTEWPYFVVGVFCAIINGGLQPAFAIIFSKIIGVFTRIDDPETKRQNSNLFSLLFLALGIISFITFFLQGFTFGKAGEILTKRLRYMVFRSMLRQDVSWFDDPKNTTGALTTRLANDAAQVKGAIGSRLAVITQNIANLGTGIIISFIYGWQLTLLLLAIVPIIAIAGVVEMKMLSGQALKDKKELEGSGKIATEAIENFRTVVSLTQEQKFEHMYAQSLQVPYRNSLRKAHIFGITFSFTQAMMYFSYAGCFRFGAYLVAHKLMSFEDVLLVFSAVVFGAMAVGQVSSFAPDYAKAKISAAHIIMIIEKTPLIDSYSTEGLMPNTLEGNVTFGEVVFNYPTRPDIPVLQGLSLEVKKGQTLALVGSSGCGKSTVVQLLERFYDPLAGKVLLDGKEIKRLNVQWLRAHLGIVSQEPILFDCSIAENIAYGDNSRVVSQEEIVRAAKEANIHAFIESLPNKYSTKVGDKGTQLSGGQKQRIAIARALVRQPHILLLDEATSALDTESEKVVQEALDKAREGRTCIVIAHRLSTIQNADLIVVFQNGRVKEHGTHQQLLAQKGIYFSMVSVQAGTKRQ
MEKK2wt confirm = raises or lowers MEK5 binding to wildtype human MEKK2, retest; shares compounds with MEKK3 PB1 HTS; bead flow cytometry, Alexa488-MEK5 binding to MEKK2 WT; actives lie on both sides; binding response (% of control), % at 10 µM; actives 2.4% (n = 5,900); AID 1892; in the data active = binding response below about 16% or above about 210%; inactive = in between
MEKK2mut-MEK5 = signal of MEK5 binding to mutant human MEKK2, retest | bead flow cytometry, Alexa488-MEK5 binding to MEKK2 mutant | AID 1893 | actives 2% (n = 5,900) | shares compounds with MEKK3 PB1 HTS | percent response, % at 10 µM; in the data active = percent response mostly above about 71%, no sharp cut-off; inactive = mostly below about 38%;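 also: higher means compound restores mutant binding toward wildtype level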
MEKK3-MEK5 inh = MEKK3-MEK5 PB1 inhibition, single concentration confirmation | shares compounds with MEKK3 PB1 HTS | bead flow cytometry, Alexa488-MEK5 binding to MEKK3; stronger effect = lower value | binding response (% of control), % at 10 µM | actives 1.8% (n = 5,900) | AID 1894;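 active = binding response below 72% of control, or above a set upper limit, though filed actives all read lower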;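 also: 100% = DMSO only wells and 0% = binding blocked by excess unlabeled MEK5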
Numbers without * were called inactive; [ ] = dose if it differs, or a comment. Sampled rows, rich in hits. Any-hit rate of the full collection: about 2.3%.

Results for CCOc1ccc2nc(N(CCCN(C)C)C(=O)c3ccc4c(c3)CCCC4)sc2c1 ?
MEKK2mut PB1 HTS: 26*; MEKK2wt PB1 HTS: 158*; MEKK3 PB1 HTS: 105; MEKK2wt confirm: 160; MEKK2mut-MEK5: 37; MEKK3-MEK5 inh: 105

What do the screens show for `Cc1ccc(C(=O)NCCc2sc(C)nc2C)cc1`?
ABCG2 block: 11; MEKK2mut PB1 HTS: 29; MEKK2wt PB1 HTS: 118; MEKK3 PB1 HTS: 108; ABCB1 inh: 0

How did CC1Cc2ccccc2N1C1=CC(=O)CCC1 (configuration not stated) do in these assays?
ABCG2 block: 1; MEKK2mut PB1 HTS: -47; MEKK2wt PB1 HTS: 0.0*[inhibitor]; MEKK3 PB1 HTS: 0.0*[inhibitor]; ABCB1 inh: -1; MEKK2wt confirm: 108; MEKK2mut-MEK5: 9; MEKK3-MEK5 inh: 106

How did COC(CNC(=O)c1ccc(CS(=O)(=O)c2c(Cl)cccc2Cl)o1)OC do in these assays?
MEKK2mut PB1 HTS: 2; MEKK2wt PB1 HTS: 111; MEKK3 PB1 HTS: 102

What do the screens show for `Cc1onc(-c2ccccc2)c1C(=O)NC(=S)NNC(=O)c1ccncc1`?
ABCG2 block: 24; MEKK2mut PB1 HTS: 1; MEKK2wt PB1 HTS: 107; MEKK3 PB1 HTS: 131*; ABCB1 inh: 1; MEKK2wt confirm: 105; MEKK2mut-MEK5: -2; MEKK3-MEK5 inh: 100

How did CCOC(=O)C1CCCCN1S(=O)(=O)c1cc2c(cc1C)NC(=O)CO2 (configuration not stated) do in these assays?
MEKK2mut PB1 HTS: -1; MEKK2wt PB1 HTS: 98; MEKK3 PB1 HTS: 97

Results for COc1cc(CNC2CCCC2)cc(Cl)c1OCc1ccccc1Cl ?
ABCG2 block: 8; MEKK2mut PB1 HTS: 46; MEKK2wt PB1 HTS: 207*; MEKK3 PB1 HTS: 109; ABCB1 inh: 2; MEKK2wt confirm: 141; MEKK2mut-MEK5: 23; MEKK3-MEK5 inh: 109

Results for OCC[C@@H]1C[C@H](O)[C@@H](O)[C@@]2(CCCO2)O1 ?
MEKK2mut PB1 HTS: 5; MEKK2wt PB1 HTS: 106; MEKK3 PB1 HTS: 110

How did CCOc1cc(C(C#N)N2CCOCC2)ccc1OC (configuration not stated) do in these assays?
ABCG2 block: 37; MEKK2mut PB1 HTS: -5; MEKK2wt PB1 HTS: 98; MEKK3 PB1 HTS: 96; ABCB1 inh: 0

How did COc1ccc(C)cc1Nc1n[n+](C)c(-c2ccc(C(=O)O)cc2)s1 do in these assays?
MEKK2mut PB1 HTS: 4; MEKK2wt PB1 HTS: 113; MEKK3 PB1 HTS: 109

How did C=CCSc1ncnc2sc(C)c(C)c12 do in these assays?
ABCG2 block: 41; MEKK2mut PB1 HTS: -2; MEKK2wt PB1 HTS: 92; MEKK3 PB1 HTS: 95; ABCB1 inh: 1

Results for O=C1C(Cl)=C(N2CCCCC2)C(=O)C(Cl)=C1c1cnc(N2CCCCC2)s1 ?
ABCG2 block: 0; MEKK2mut PB1 HTS: -20; MEKK2wt PB1 HTS: 60*[inhibitor]; MEKK3 PB1 HTS: 62*[inhibitor]; ABCB1 inh: 0; MEKK2wt confirm: 72; MEKK2mut-MEK5: -7; MEKK3-MEK5 inh: 85

Results for Cc1ccc(OCC(=O)Nc2ccc(S(=O)(=O)Nc3ccccn3)cc2)c(C)c1 ?
ABCG2 block: 4; MEKK2mut PB1 HTS: 0; MEKK2wt PB1 HTS: 100; MEKK3 PB1 HTS: 116; ABCB1 inh: 0

What do the screens show for `O=C(c1ccccc1)c1ccc(Oc2ncccn2)cc1`?
ABCG2 block: 5; MEKK2mut PB1 HTS: -17; MEKK2wt PB1 HTS: -1.0*[inhibitor]; MEKK3 PB1 HTS: 0.0*[inhibitor]; ABCB1 inh: 1; MEKK2wt confirm: 103; MEKK2mut-MEK5: 2; MEKK3-MEK5 inh: 101

How did Cc1cc2nc(SCCOC(=O)Nc3cccc(Cl)c3)nc(C)c2cc1C do in these assays?
ABCG2 block: 17; MEKK2mut PB1 HTS: 1; MEKK2wt PB1 HTS: 111; MEKK3 PB1 HTS: 153*; ABCB1 inh: 1; MEKK2wt confirm: 98; MEKK2mut-MEK5: -3; MEKK3-MEK5 inh: 102

What do the screens show for `Cc1cc(N/N=C/c2ccc(O)cc2)c2cccc(C)c2n1`?
MEKK2mut PB1 HTS: 29*; MEKK2wt PB1 HTS: 209*; MEKK3 PB1 HTS: 110; MEKK2wt confirm: 134; MEKK2mut-MEK5: 21; MEKK3-MEK5 inh: 107

Results for CCc1ccc(C2=NN(CCC(=O)NC3CC3)C(=O)CC2)cc1 ?
ABCG2 block: 15; MEKK2mut PB1 HTS: 0; MEKK2wt PB1 HTS: 106; MEKK3 PB1 HTS: 144*; ABCB1 inh: 1; MEKK2wt confirm: 98; MEKK2mut-MEK5: -12; MEKK3-MEK5 inh: 101

How did [O-]/C(=C(\C(=S)Nc1ccc(SC(F)F)cc1)[n+]1ccccc1)c1cc(Cl)ccc1Cl do in these assays?
ABCG2 block: 0; MEKK2mut PB1 HTS: -5; MEKK2wt PB1 HTS: 58*[inhibitor]; MEKK3 PB1 HTS: 102; ABCB1 inh: 1; MEKK2wt confirm: 97; MEKK2mut-MEK5: -4; MEKK3-MEK5 inh: 103

How did Cc1csc2ncc(C(=O)NCCC(c3ccccc3)c3ccccc3)c(=O)n12 do in these assays?
MEKK2mut PB1 HTS: 27; MEKK2wt PB1 HTS: 123; MEKK3 PB1 HTS: 130*; MEKK2wt confirm: 101; MEKK2mut-MEK5: 3; MEKK3-MEK5 inh: 97

Results for CCCCNCc1cc(Br)c(OCc2cccs2)c(OC)c1 ?
ABCG2 block: 6; MEKK2mut PB1 HTS: 21; MEKK2wt PB1 HTS: 136*; MEKK3 PB1 HTS: 95; ABCB1 inh: 1; MEKK2wt confirm: 123; MEKK2mut-MEK5: 8; MEKK3-MEK5 inh: 100

Results for Cc1ccc(C(=O)CSc2ncnc3ccccc23)o1 ?
ABCG2 block: 37; MEKK2mut PB1 HTS: -2; MEKK2wt PB1 HTS: 99; MEKK3 PB1 HTS: 99; ABCB1 inh: 1

How did CN(Cc1ccccn1)Cc1cn(Cc2ccccc2)nc1-c1ccc2c(c1)OCO2 do in these assays?
ABCG2 block: -2; MEKK2mut PB1 HTS: 42; MEKK2wt PB1 HTS: 196*; MEKK3 PB1 HTS: 107; ABCB1 inh: -1; MEKK2wt confirm: 106; MEKK2mut-MEK5: 4; MEKK3-MEK5 inh: 101

Screening results as filed in PubChem BioAssay.
